Assay results: ChEMBL document CHEMBL4354817, “4-(3-Aminoazetidin-1-yl)pyrimidin-2-amines as High-Affinity Non-imidazole Histamine H3 Receptor Agonists with in Vivo Central Nervous System Activity” (J Med Chem, 2019)
Values belong to the molecule of their own block, whether it stands above or below them. Calls of active or inactive are those of the source. The calls are words filed in the database; no cut-off is given here.

Assays:
Histamine H3 receptor [1] = biological target: T1, Histamine H3 receptor (Homo sapiens, UniProt Q9Y5N1); assay: Agonist activity at human H3R expressed on HEK293T cells assessed as inhibition of forskolin-induced CRE-driven luciferase activity co-incubated with forskolin for 6 hrs and measured after 30 mins by CRE-luciferase reporter gene assay; type: functional
T1 sequence (Q9Y5N1 whole entry): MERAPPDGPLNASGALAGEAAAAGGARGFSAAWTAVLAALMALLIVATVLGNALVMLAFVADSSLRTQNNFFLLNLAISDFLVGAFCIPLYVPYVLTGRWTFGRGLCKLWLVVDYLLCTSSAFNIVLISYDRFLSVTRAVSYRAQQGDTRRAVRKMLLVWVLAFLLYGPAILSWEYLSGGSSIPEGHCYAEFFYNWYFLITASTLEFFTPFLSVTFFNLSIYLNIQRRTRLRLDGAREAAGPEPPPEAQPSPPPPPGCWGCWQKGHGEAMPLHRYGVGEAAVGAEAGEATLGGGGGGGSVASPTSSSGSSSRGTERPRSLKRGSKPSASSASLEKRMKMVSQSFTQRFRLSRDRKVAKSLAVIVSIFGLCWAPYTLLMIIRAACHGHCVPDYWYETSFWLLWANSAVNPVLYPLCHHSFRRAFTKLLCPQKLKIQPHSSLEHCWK
Procedure, shortened: (§1)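 HEK293T cells transiently transfected (PEI method) in suspension with receptor cDNA (1000 ng), CRE-luciferase (2500 ng) and empty pcDEF3; 50.000 cells/well on poly-L-lysine, grown 24 h. Stimulated with increasing ligand concentrations plus 1 μM forskolin, 37 °C, 5% CO2, 6 h. Luciferase reagent (ATP, D-luciferin) added, luminescence read after 30 min at 37 °C. Nonlinear regression; α relative to histamine; three experiments in triplicate.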

Histamine H3 receptor [2] = biological target: T1, Histamine H3 receptor; assay: Intrinsic activity at human H3R expressed on HEK293T cells assessed as activation of forskolin-induced CRE-driven luciferase activity co-incubated with forskolin for 6 hrs and measured after 30 mins by CRE-luciferase reporter gene assay relative to histamine; type: functional; procedure, shortened: as §1
Histamine H3 receptor [3] = biological target: T1, Histamine H3 receptor; assay: Displacement of [3H]NAMH from human H3R expressed in HEK293T cells incubated for 2 hrs by microbeta scintillation counting analysis; type: cell-based
Procedure, shortened: (§2)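 Homogenates of HEK293T cells transiently expressing hH3R or mH3R, harvested 48 h post-transfection, incubated with 2 nM [3H]NAMH and increasing unlabeled ligand in 50 mM Tris–HCl pH 7.4, 2 h at 25 °C. Rapid filtration over 0.5% PEI-coated GF/C filters, scintillation counting. One-site fit; IC50 converted to pKi by Cheng–Prusoff; three experiments in triplicate.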

[4] = biological target: Histamine H3 receptor (Mus musculus) (UniProt P58406); assay: Intrinsic activity at mouse H3R expressed on HEK293T cells assessed as activation of forskolin-induced CRE-luciferase reporter gene activity co-incubated with forskolin for 6 hrs and measured after 30 mins by luciferase reporter gene assay; type: functional; procedure, shortened: as §1
Sequence of Histamine H3 receptor (Mus musculus) (P58406 whole entry): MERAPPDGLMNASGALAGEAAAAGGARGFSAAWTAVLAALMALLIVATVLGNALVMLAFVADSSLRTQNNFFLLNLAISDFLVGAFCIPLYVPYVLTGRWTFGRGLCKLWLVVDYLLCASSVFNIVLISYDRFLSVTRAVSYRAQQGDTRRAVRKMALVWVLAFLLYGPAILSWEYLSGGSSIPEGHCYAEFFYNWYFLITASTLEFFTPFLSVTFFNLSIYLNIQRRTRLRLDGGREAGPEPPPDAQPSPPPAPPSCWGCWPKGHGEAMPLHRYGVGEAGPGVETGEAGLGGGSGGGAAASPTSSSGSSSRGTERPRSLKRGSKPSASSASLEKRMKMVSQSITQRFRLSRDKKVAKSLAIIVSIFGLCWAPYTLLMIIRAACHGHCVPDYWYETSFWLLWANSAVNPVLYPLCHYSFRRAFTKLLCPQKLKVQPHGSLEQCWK

[5] = Half life in rat liver microsomes at 50 uM measured up to 45 mins by UPLC/MS analysis; type: ADME, Microsome; details: 0.75 h
[6] = biological target: Histamine H2 receptor (Homo sapiens) (UniProt P25021); assay: Agonist activity at human H2R expressed on HEK293T cells assessed as inhibition of forskolin-induced CRE-driven luciferase activity up to 10 uM pre-incubated with forskolin for 6 hrs and measured after 30 mins by luciferase reporter gene assay; type: functional
Sequence of Histamine H2 receptor (Homo sapiens) (P25021 whole entry): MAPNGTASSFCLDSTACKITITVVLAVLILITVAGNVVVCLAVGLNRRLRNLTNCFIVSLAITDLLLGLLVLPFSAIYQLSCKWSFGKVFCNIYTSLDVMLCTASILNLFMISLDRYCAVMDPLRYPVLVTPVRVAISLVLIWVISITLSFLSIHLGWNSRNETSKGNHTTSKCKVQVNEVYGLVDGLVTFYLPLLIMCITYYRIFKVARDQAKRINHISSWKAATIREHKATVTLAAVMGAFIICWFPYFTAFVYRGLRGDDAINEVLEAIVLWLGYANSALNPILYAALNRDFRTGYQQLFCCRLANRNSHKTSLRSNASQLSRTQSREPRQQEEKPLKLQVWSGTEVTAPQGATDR
Procedure, shortened: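 HEK293T cells transfected in suspension with H2R cDNA (2500 ng), CRE-luciferase (2500 ng) and empty pcDEF3; 50.000 cells/well, grown 24 h before ligand stimulation. Luminescence read 30 min after luciferase reagent (ATP, D-luciferin) at 37 °C. Dose–response curves fitted by nonlinear regression.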

Histamine H3 receptor [7] = biological target: T2, Histamine H3 receptor (Mus musculus, UniProt P58406); assay: Displacement of [3H]NAMH from mouse H3R expressed in HEK293T cells incubated for 2 hrs by microbeta scintillation counting analysis; type: cell-based; procedure, shortened: as §2
T2 sequence (P58406 whole entry): as the sequence (P58406 whole entry) above

Histamine H4 receptor [8] = biological target: T3, Histamine H4 receptor (Homo sapiens, UniProt Q9H3N8); assay: Displacement of [3H]histamine from human H4R expressed in HEK293T cells incubated for 2 hrs by microbeta scintillation counting analysis
Histamine H4 receptor [9] = biological target: T4, Histamine H4 receptor (Mus musculus, UniProt Q91ZY2); assay: Displacement of [3H]histamine from mouse H4R expressed in HEK293T cells incubated for 2 hrs by microbeta scintillation counting analysis; type: cell-based
T4 sequence (Q91ZY2 whole entry): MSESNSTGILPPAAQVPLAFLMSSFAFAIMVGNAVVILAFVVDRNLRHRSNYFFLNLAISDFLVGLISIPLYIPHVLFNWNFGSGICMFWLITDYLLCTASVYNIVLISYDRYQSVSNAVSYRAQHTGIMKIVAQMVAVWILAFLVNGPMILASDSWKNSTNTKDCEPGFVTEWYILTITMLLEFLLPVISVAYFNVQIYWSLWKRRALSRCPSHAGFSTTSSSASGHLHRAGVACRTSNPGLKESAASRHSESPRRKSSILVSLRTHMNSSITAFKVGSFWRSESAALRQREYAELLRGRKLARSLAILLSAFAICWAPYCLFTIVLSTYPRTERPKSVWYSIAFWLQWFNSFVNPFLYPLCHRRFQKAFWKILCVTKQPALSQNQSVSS
Procedure, shortened: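 mH4R-expressing HEK293T homogenates incubated with 30 nM [3H]histamine and increasing unlabeled ligand in 50 mM Tris–HCl pH 7.4, 2 h at 25 °C. Filtered over 0.5% PEI-coated GF/C filters; bound radioactivity counted. One-site fit, Cheng–Prusoff conversion to pKi.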

[10] = Intrinsic clearance in rat liver microsomes at 50 uM measured up to 45 mins by UPLC/MS analysis; type: ADME, Microsome; details: read-out: CLH
Mus musculus [11] = assay: Effect on social recognition in C57Bl6 mouse assessed as change in time spent in exploring cage at 5 mg/kg, ip administered 30 mins prior to training trial; type: ADME, organism-based; details: in vivo, 0.5 h
Procedure, shortened: (§3)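 Male C57Bl6 mice, 8–9 weeks. Session 1: 10 min arena habituation with two empty wire cups. 24 h later, 10 min with juvenile (4–5 weeks) under one cup; 1 h later, 10 min test with familiar plus novel juvenile. 5 mg/kg or vehicle i.p. 30 min before second session. Blind video scoring of exploration; sociability and discrimination indices; 10–11 mice/group.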

Mus musculus [12] = assay: Effect on social recognition in C57Bl6 mouse assessed as change in time spent with familiar juvenile at 5 mg/kg, ip administered 30 mins prior to training trial; type: ADME, organism-based; details: in vivo, 0.5 h; procedure, shortened: as §3
Histamine H3 receptor [13] = biological target: T1, Histamine H3 receptor; assay: Intrisic activity at human H3R expressed on HEK293T cells by [35S]GTPgammaS binding assay relative to histamine; type: functional
Procedure, shortened: (§4)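 [35S]GTPγS accumulation measured on homogenates of HEK293T cells transiently expressing hH3R, with increasing ligand concentrations; α expressed relative to histamine. At least three experiments in triplicate.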

Histamine H3 receptor [14] = biological target: T1, Histamine H3 receptor; assay: Agonist activity at human H3R expressed on HEK293T cells by [35S]GTPgammaS binding assay; type: functional; procedure, shortened: as §4
Histamine H4 receptor [15] = biological target: T3, Histamine H4 receptor; assay: Intrinsic activity at human H4R expressed on HEK293T cells assessed as activation of forskolin-induced CRE-driven luciferase activity co-incubated with forskolin for 6 hrs and measured after 30 mins by CRE-luciferase reporter gene assay relative to histamine; type: functional; procedure, shortened: as §1
Mus musculus [16] = assay: Effect on social recognition in C57Bl6 mouse assessed as change in time spent with novel juvenile at 5 mg/kg, ip administered 30 mins prior to training trial; type: ADME, organism-based; details: in vivo, 0.5 h; procedure, shortened: as §3
[17] = Half life in mouse liver microsomes at 50 uM measured up to 45 mins by UPLC/MS analysis; type: ADME, Microsome
[18] = biological target: T5, Histamine H4 receptor (Mus musculus) (UniProt Q91ZY2); assay: Intrinsic activity at mouse H4R expressed on HEK293T cells assessed as activation of forskolin-induced CRE-luciferase reporter gene activity co-incubated with forskolin for 6 hrs and measured after 30 mins by luciferase reporter gene assay; type: functional; procedure, shortened: as §1
T5 sequence (whole entry): T4 sequence (Q91ZY2 whole entry)

Mus musculus [19] = assay: Effect on social recognition in C57Bl6 mouse assessed as change in behavior at 5 mg/kg, ip administered 30 mins prior to training trial; type: ADME, organism-based; details: in vivo, 0.5 h; procedure, shortened: as §3
Histamine H4 receptor [20] = biological target: T3, Histamine H4 receptor; assay: Agonist activity at human H4R expressed on HEK293T cells assessed as inhibition of forskolin-induced CRE-driven luciferase activity co-incubated with forskolin for 6 hrs and measured after 30 mins by CRE-luciferase reporter gene assay; type: functional; procedure, shortened: as §1
Cytochrome P450 2C9 = Cytochrome P450 2C9 (Homo sapiens, UniProt P11712); assay: Inhibition of human CYP2C9 expressed in baculovirus infected insect cells using beetle D-luciferin as substrate preincubated for 30 mins followed by NADPH addition and measured after 30 mins by CYP450-Glo assay; type: ADME
Sequence of Cytochrome P450 2C9 (P11712 whole entry): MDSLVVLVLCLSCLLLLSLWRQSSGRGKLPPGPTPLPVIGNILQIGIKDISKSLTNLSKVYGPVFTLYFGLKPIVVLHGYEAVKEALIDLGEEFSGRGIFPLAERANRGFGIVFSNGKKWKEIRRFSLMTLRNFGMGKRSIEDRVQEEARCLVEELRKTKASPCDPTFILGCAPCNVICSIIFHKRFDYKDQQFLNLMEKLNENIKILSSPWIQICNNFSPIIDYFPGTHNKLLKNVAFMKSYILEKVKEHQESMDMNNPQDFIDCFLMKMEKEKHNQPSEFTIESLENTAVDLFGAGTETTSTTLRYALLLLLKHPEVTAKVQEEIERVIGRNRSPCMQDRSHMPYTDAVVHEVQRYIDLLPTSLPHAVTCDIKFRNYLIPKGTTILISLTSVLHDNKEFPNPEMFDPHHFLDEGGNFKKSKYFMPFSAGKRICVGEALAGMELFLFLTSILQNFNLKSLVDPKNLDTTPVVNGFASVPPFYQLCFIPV

Cytochrome P450 2D6 = Cytochrome P450 2D6 (Homo sapiens, UniProt P10635); assay: Inhibition of human CYP2D6 expressed in baculovirus infected insect cells using beetle D-luciferin as substrate preincubated for 30 mins followed by NADPH addition and measured after 30 mins by CYP450-Glo assay; type: ADME
Sequence of Cytochrome P450 2D6 (P10635 whole entry): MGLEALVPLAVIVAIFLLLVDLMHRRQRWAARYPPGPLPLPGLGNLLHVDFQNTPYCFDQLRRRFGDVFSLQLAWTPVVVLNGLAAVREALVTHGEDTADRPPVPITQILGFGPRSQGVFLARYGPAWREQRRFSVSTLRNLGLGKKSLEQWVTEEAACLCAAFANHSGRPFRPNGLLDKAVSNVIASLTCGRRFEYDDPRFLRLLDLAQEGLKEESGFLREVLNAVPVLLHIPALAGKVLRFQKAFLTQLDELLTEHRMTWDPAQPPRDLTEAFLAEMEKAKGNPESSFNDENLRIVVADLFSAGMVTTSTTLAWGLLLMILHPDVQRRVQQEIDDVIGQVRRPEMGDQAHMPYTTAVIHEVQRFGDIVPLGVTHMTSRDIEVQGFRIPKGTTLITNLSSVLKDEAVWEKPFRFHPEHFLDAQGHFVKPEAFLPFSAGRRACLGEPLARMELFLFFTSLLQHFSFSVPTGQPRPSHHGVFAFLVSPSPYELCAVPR

Histamine H3 receptor [21] = biological target: T2, Histamine H3 receptor; assay: Agonist activity at mouse H3R expressed on HEK293T cells assessed as inhibition of forskolin-induced CRE-driven luciferase activity co-incubated with forskolin for 6 hrs and measured after 30 mins by luciferase reporter gene assay; type: functional; procedure, shortened: as §1
Cytochrome P450 3A4 = Cytochrome P450 3A4 (Homo sapiens, UniProt P08684); assay: Inhibition of human CYP3A4 expressed in baculovirus infected insect cells using beetle D-luciferin as substrate preincubated for 30 mins followed by NADPH addition and measured after 30 mins by CYP450-Glo assay; type: ADME
Sequence of Cytochrome P450 3A4 (P08684 whole entry): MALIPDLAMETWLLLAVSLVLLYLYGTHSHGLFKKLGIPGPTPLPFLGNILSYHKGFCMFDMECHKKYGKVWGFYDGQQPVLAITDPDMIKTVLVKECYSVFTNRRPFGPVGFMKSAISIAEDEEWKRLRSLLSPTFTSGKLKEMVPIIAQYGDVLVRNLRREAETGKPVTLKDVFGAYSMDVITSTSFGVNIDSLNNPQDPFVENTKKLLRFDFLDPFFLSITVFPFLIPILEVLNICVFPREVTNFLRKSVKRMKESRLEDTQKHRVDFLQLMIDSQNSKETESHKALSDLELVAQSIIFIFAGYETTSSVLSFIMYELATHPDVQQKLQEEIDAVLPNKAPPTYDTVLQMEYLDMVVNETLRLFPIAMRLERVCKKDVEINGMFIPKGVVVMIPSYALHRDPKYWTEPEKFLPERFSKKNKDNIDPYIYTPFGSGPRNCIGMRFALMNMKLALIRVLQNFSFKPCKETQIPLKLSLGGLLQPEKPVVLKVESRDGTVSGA

Histamine H4 receptor [22] = biological target: T4, Histamine H4 receptor; assay: Agonist activity at mouse H4R expressed on HEK293T cells assessed as inhibition of forskolin-induced CRE-driven luciferase activity co-incubated with forskolin for 6 hrs and measured after 30 mins by luciferase reporter gene assay; type: functional; procedure, shortened: as §1
[23] = Intrinsic clearance in mouse liver microsomes at 50 uM measured up to 45 mins by UPLC/MS analysis; type: ADME, Microsome; details: read-out: CLH
Histamine H3 receptor [24] = biological target: T1, Histamine H3 receptor; assay: Displacement of [3H]-N-alpha-methylhistamine from human histamine H3 receptor expressed in CHO cells incubated for 40 min by liquid scintillation counting analysis; type: cell-based
Histamine H3 receptor [25] = biological target: T1, Histamine H3 receptor; assay: Agonist activity at recombinant human H3R expressed on cells incubated for 60 mins by [35S]GTPgammaS binding assay; type: functional

SMILES: CNC1CN(c2cc(C(C)C)nc(N)n2)C1
EC50 (Histamine H3 receptor [1]): 12.6 nM | Intrinsic activity (Histamine H3 receptor [2]): 0.7 | Ki (Histamine H3 receptor [3]): 100 nM

SMILES: Nc1nccc(N2CC(N)C2)n1
EC50 (Histamine H3 receptor [1]): 5.01 nM | Intrinsic activity (Histamine H3 receptor [2]): 1.1 | Ki (Histamine H3 receptor [3]): 15.8 nM

SMILES: CCNC1CN(c2cc(C)nc(N)n2)C1
EC50 (Histamine H3 receptor [1]): 12.6 nM | Intrinsic activity (Histamine H3 receptor [2]): 1 | Ki (Histamine H3 receptor [3]): 79.4 nM

SMILES: Cc1cc(N2CC(N)C2)nc(N)n1
EC50 (Histamine H3 receptor [1]): 15.8 nM | Intrinsic activity (Histamine H3 receptor [2]): 0.9 | Ki (Histamine H3 receptor [3]): 50.1 nM

SMILES: CCCCC(=O)O[C@H]1C[C@@H]2C[C@H]3[C@](NC)(CN2[C@@H](C)C1)C[C@]1(C(=O)Nc2c(C(=O)[C@H]4OC4(C)C)cccc21)[C@]3(C)C=O
Ki (Histamine H3 receptor [24]): 50.1 nM | EC50 (Histamine H3 receptor [25]): 126 nM

SMILES: CCc1cc(N2CC(N(C)C)C2)nc(N)n1
EC50 (Histamine H3 receptor [1]): 63.1 nM | Intrinsic activity (Histamine H3 receptor [2]): 0.8 | Ki (Histamine H3 receptor [3]): 251 nM

Second part, led by results:

EC50 (Histamine H3 receptor [1]): 7.94 nM | Intrinsic activity (Histamine H3 receptor [2]): 1.2 | Ki (Histamine H3 receptor [3]): 63.1 nM
SMILES: CCN(CC)C1CN(c2ccnc(N)n2)C1

EC50 (Histamine H3 receptor [1]): 5.01 nM | Intrinsic activity (Histamine H3 receptor [2]): 1.1 | Ki (Histamine H3 receptor [3]): 39.8 nM
SMILES: CC(C)CNC1CN(c2ccnc(N)n2)C1

EC50 (Histamine H3 receptor [1]): 0.794 nM | Intrinsic activity (Histamine H3 receptor [2]): 1.2 | Ki (Histamine H3 receptor [3]): 15.8 nM
SMILES: CCCCNC1CN(c2ccnc(N)n2)C1

Intrinsic activity [4]: 1.2 | t1/2 [5]: 3.98 h | Activity [6]: inactive | Ki (Histamine H3 receptor [7]): 1 nM | Ki (Histamine H4 receptor [8]): 7.94 nM | Ki (Histamine H4 receptor [9]): 15.8 nM | CLint scaled at 50 µM [10]: 7.9 mL/min/kg | EC50 (Histamine H3 receptor [1]): 0.316 nM | Intrinsic activity (Histamine H3 receptor [13]): 0.5 | EC50 (Histamine H3 receptor [14]): 3.98 nM | Intrinsic activity (Histamine H3 receptor [2]): 1.2 | Intrinsic activity (Histamine H4 receptor [15]): 1.1 | Ki (Histamine H3 receptor [3]): 3.16 nM | half-life at 50 µM [17]: 2.18 h | Intrinsic activity [18]: 1.1 | EC50 (Histamine H4 receptor [20]): 3.16 nM | IC50 (Cytochrome P450 2C9): > 25000 nM | IC50 (Cytochrome P450 2D6): > 25000 nM | EC50 (Histamine H3 receptor [21]): 0.1 nM | IC50 (Cytochrome P450 3A4): > 25000 nM | EC50 (Histamine H4 receptor [22]): 1 nM | CLint scaled at 50 µM [23]: 20.7 mL/min/kg
SMILES: CCCNC1CN(c2ccnc(N)n2)C1.O.O=C(O)/C=C/C(=O)O
Activity (Mus musculus [11]): Non-Toxic | Activity (Mus musculus [12]): Non-Toxic | Activity (Mus musculus [16]): Non-Toxic | Activity (Mus musculus [19]): Non-Toxic

EC50 (Histamine H3 receptor [1]): 2 nM | Intrinsic activity (Histamine H3 receptor [2]): 1.1 | Ki (Histamine H3 receptor [3]): 12.6 nM
SMILES: CCC(C)NC1CN(c2ccnc(N)n2)C1 (racemic)

EC50 (Histamine H3 receptor [1]): 3.16 nM | Intrinsic activity (Histamine H3 receptor [2]): 1.2 | Ki (Histamine H3 receptor [3]): 39.8 nM
SMILES: CC(C)NC1CN(c2ccnc(N)n2)C1
